Source: PubChem (several laboratories)
CSC inhib – cancer stem cell viability inhibitors, primary screen, luminescence. cancer stem cell-like cells viability. inhibition, % at 7.5 µM. 300,000 tested, 1.1% active. AID 2717, 2010; in the data active means inhibition above about 75%; tested in HMLE shEcad cells
TMEM16A act – TMEM16A chloride channel activators or potentiators, primary screen, cell-based, HTS; Anoctamin-1 (Mus musculus), Q8BHY3; HEK293 TMEM16A/YFP-H148Q/I152L, iodide quench fluorescence; hits give low values; B-score at 10 µM; 340,000 tested, 0.3% active;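 active means fluorescence-ratio B-score plate-corrected deviation score at least 3 library SD below zero, with starting fluorescence score within 5 deviations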;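 further: channel opened by trigger with iodide after compound preincubation; score built on the fluorescence ratio of max minus min over baseline; more negative score means more quench and so TMEM16A activation or potentiation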
MC4R antag cAMP – MC4R antagonists of cAMP signaling, primary screen, cell-based, TR-FRET, antagonist arm of biased-ligand search; Melanocortin receptor 4 (Homo sapiens), P32245; MC4R-expressing cells, MTII-stimulated cAMP, LANCE TR-FRET; inhibition, % at 6.5 µM; 360,000 tested, 0.48% active; AID 540295, 2011;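 active means inhibition above its plate's cutoff, the mean of tested wells on that plate plus 3 SD, cut at about 29% in these data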;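 further: 0% = Melanotan II alone and 100% = Melanotan II plus saturating MCL0020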
Target sequence (P32245 whole entry, looked up): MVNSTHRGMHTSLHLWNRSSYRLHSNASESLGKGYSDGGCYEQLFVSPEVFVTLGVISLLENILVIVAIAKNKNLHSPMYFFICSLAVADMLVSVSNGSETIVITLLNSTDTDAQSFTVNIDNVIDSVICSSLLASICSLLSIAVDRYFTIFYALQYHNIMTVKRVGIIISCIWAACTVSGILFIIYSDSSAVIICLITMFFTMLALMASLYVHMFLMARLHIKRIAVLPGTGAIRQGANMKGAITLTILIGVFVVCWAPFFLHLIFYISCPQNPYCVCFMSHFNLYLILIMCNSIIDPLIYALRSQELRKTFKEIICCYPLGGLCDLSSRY
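System – human MC4R-expressing U2OS cells · Also added – Melanotan II · Dosing – one concentration, 6.5 µM nominal · Timing – 30-min compound, 1-h challenge, 1-h detection, room temperature · Measured by – Eu-cAMP/anti-cAMP TR-FRET, emission 671 nm · Replicates – singlicate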
Beta apoptosis – inhibitors of cytokine-induced beta cell apoptosis, primary screen, luminescence; INS-1E cytokine-induced death, ATP luminescence, 48 h; percent of positive-control rescue, neutral wells zero; protection from apoptosis, % (no concentration beside the values); 300,000 tested, 0.8% active;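 active means Every replicate reaches about 75%, or at least half do and their mean reaches it too, limit read from the data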;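 further: 0% = cytokine-treated negative control wells and 100% = positive control rescue; higher means more ATP so stronger rescue from cytokine killing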
MC4R barr agon – MC4R agonists recruiting beta-arrestin, primary screen, cell-based, luminescence, agonist arm of biased-ligand search. 360,000 tested, 0.98% active. U2OS MC4R beta-arrestin complementation; percent of melanotan II response, DMSO zero. AID 540308, 2011. activation, % at 8.9 µM. Melanocortin receptor 4 (Homo sapiens), P32245;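 active means activation above a per-plate cutoff, the mean activation of sample wells on that plate plus 3 SD, cut at about 8% in these data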
ANO1 block – TMEM16A chloride channel inhibitors, primary screen, cell-based, HTS | Anoctamin-1 (Mus musculus), Q8BHY3 | HEK293 TMEM16A/YFP iodide influx fluorescence, ionomycin | normalized B-score (activity score, 25-100; higher = stronger inhibition) at 10 µM | 310,000 tested, 1.2% active;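 active means ratio plate-corrected score three or more library SD toward inhibition, starting fluorescence score within five deviations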;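 further: score derived from kinetic fluorescence span divided by baseline fluorescence per well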
MC4R barr conf – MC4R beta-arrestin agonists, retest, confirmation, cell-based, luminescence, U2OS. activation, % at 8.9 µM. U2OS MC4R beta-arrestin recruitment; scaled DMSO 0%, Melanotan II 100%. shares compounds with MC4R barr agon. 2,400 tested, 31% active;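 active means mean activation across replicates above the hit cutoff set in the earlier primary screen, cut at about 8% in these data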
MOR DOR agonist – agonists of MOR-DOR heterodimerization, counter-screen for MC4R biased agonist project, cell-based, luminescence; shares compounds with MC4R barr agon; U2OS PathHunter beta-arrestin, beta-gal luminescence; percent of deltorphin B response, DMSO zero; activation, % at 9.2 µM; 2,400 tested, 5.8% active;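 active means mean activation across replicates exceeds the hit threshold derived in the earlier primary screen, cut at about 18% in these data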;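 further: 100% = deltorphin B at 0.9 µM final and 0% = DMSO alone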
An asterisk follows results filed as active; i = inactive; ? = inconclusive; / = not tested or not shown. Only some compounds are listed: those with a hit (about 3.8% of all), similar ones and a draw of the others.

SMILES | CSC inhib | TMEM16A act | MC4R antag cAMP | Beta apoptosis | MC4R barr agon | ANO1 block | MC4R barr conf | MOR DOR agonist
COc1cccc(N(C(=O)c2csnn2)C(C(=O)NC2CCCC2)c2ccccc2)c1 (centres undefined) | -8 | i | -8 | -7 | -2 | i | / | /
CCOC(=O)c1c(-c2ccc(C)o2)csc1NC(=O)COC(=O)c1ccc(NC(N)=O)cc1 | 1 | i | 26 | 1 | 24* | i | 6 | 3
Cc1cc(C)c(C#N)c(SCSCc2ccccc2)n1 | 3 | i | -11 | 2 | 0 | i | / | /
O=C(O)c1cccc(NC(=S)N/N=C/c2cccc(O)c2)c1 | -7 | i | 3 | 2 | -1 | i | / | /
CSc1ccc(C(=O)NC2CCSc3ccccc32)cc1 (centres undefined) | -15 | i | -4 | 3 | 21* | i | 3 | 6
COc1ccc2nc(C)cc(SCC(=O)N/N=C/c3cccc4ccccc34)c2c1 | ? | i | 7 | 19 | 19* | i | 7 | 5
c1ccc2c(c1)[nH]c1c(N3CCC4(CC3)OCCO4)ncnc12 | / | i | 4 | 36 | -2 | i | / | /
COc1ccc(CCn2c(C)cc(C(=O)CSc3nnnn3-c3ccccc3)c2C)cc1OC | -6 | i | 0 | / | 17* | i | 8 | 4
CCOC(=O)[C@@H]1[C@H]2COc3ccccc3[C@H]2N2C(=O)N(c3ccc(C(F)(F)F)cc3)C(=O)[C@]12C | 21 | i | 7 | 14 | 0 | i | / | /
CCCc1cc(-c2[nH]ncc2-c2ccc3c(c2)OCCCO3)c(O)cc1O | 95* | i | 10 | -21 | 12* | 25* | 11* | 18
COc1cccc(NC(=O)Cn2nnc(C(=O)Nc3cc(Cl)ccc3OC)c2N)c1 | -8 | i | -4 | 8 | -2 | i | / | /
CCCCN(C(=O)C1CC(=O)N(CCc2ccc(OC)c(OC)c2)C1)c1c(N)n(CC(C)C)c(=O)[nH]c1=O (centres undefined) | / | i | 0 | / | -2 | / | / | /
CCOC(=O)c1c(N)sc(C(O)(C(F)(F)F)C(F)(F)F)c1-c1ccc(F)cc1 | 43 | i | 2 | -20 | 11* | i | 5 | 8
CC(C)(C)OC(=O)C[C@@H]1C/C=C\C[C@H](CC(=O)N(CCO)Cc2ccccc2)C(=O)NC[C@H](c2ccccc2)OC1=O | -10 | i | 4 | -2 | -2 | / | / | /
O=C(CSc1nc(CCC2CCCC2)nc2ccccc12)NCc1ccc2c(c1)OCO2 | 17 | i | 25 | -1 | 20* | i | 3 | 6
COc1ccc(CCNC(=O)CSc2cn(Cc3ccccc3)c3ccccc23)cc1OC | 4 | i | -12 | 0 | 13* | i | 6 | 4
O=C(/C=C/c1ccc(OC(F)F)cc1)OCC(=O)N1CCc2ccccc21 | -12 | i | 3 | -8 | 13* | i | 2 | 6
CC(C)NS(=O)(=O)c1ccc(NC(=O)C(C)OC(=O)C2CCC2)cc1 (centres undefined) | -9 | i | -8 | -12 | -2 | / | / | /
COc1ccc(-c2nn(CC(=O)NCCc3ccccc3)c(=S)n2C)cc1 | -2 | i | 2 | 40 | 0 | i | / | /
CCCCC(=O)Nc1sc2c(c1C(=O)OCC)CCC(C=O)=C2Cl | 42 | i | 15 | 4 | 10* | i | 7 | 5
COc1ccc(OCC(=O)N(C)CC2COc3ccccc3O2)cc1 (centres undefined) | -6 | i | 1 | -2 | -1 | / | / | /
COc1ccc(C=NNC(=O)c2cc(C)oc2C)cc1O | 48 | i | -19 | 4 | -1 | / | / | /
CCCc1cc(-c2[nH]ncc2-c2ccc(C(=O)OCC)o2)c(O)cc1O | 51 | i | 17 | 23 | 23* | i | 10* | 7
Cc1noc(C(=O)Nc2ccc(F)c(Cl)c2)c1Cl | -9 | i | 7 | / | 1 | i | / | /
Cc1cc(NC(=O)c2c(-c3c(F)cccc3Cl)noc2C)no1 | 1 | i | -2 | -2 | -2 | i | / | /
SMILES | CSC inhib | TMEM16A act | MC4R antag cAMP | Beta apoptosis | MC4R barr agon | ANO1 block | MC4R barr conf | MOR DOR agonist
CC(=O)Nc1ccc(S(=O)(=O)NCc2nc(-c3ccc(C)cc3)no2)cc1 | -12 | i | -1 | -1 | -3 | i | / | /
Cc1ccccc1OCC(=O)Nc1ccc(Cc2ccncc2)cc1 | 36 | i | -3 | 0 | -2 | i | / | /
O=C(CSc1nc2ccc(NC(=O)CSc3nnnn3-c3ccccc3)cc2s1)Nc1ccccc1 | 5 | i | 18 | 0 | 14* | i | 8 | 4
COc1ccc(-c2csc(C(C)(O)c3ccc(F)c(F)c3)n2)cc1 (centres undefined) | / | / | 0 | / | 3 | / | / | /
OC(CCN1CC2CCC(CC2)C1)(Cc1ccccc1)c1ccco1 (centres undefined) | / | i | -2 | / | -1 | / | / | /
CCCCCCCC(=O)N/N=C/c1ccc([N+](=O)[O-])o1 | 7 | i | -10 | 0 | 1 | i | / | /
Cc1ccc(NC(=O)c2ccc(S(=O)(=O)N3CCC(C)CC3)cc2)cc1 | 3 | i | 10 | 7 | 11* | i | 1 | 4
O=C(Nc1nnc(SCc2ccc(F)cc2)s1)c1ccc2ncsc2c1 | / | i | 4 | / | 17* | / | -1 | 3
O=C(Nc1ccc2oc(-c3ccncc3)nc2c1)c1ccc2c(c1)OCCO2 | / | i | 8 | 3 | 23* | i | 12* | 2
CC(C)CCNc1ncnc2c1nnn2Cc1ccccc1Cl | / | i | 1 | 7 | 18* | i | 4 | 5
CCCCN(C)C(=O)c1ccc(Nc2nc(C(N)Cc3ccc(C(F)(F)F)cc3)cs2)nc1 (centres undefined) | / | / | 5 | / | 30* | / | 23* | 35*
Cc1ccc(S(=O)(=O)N2CCCCC2)cc1NC(=O)CNC(C)c1ccc(Cl)c(Cl)c1 (centres undefined) | / | i | 8 | 0 | 1 | / | / | /
CCn1cc(C(=O)NCc2cccc(C(F)(F)F)c2)c(=O)c2ccc(C)nc21 | 11 | i | 3 | -5 | 14* | i | 2 | 4
NC(=O)c1ccccc1NC(=O)c1ccccc1Cl | -3 | i | -3 | -2 | -2 | i | / | /
